The record followed here is ChEMBL document CHEMBL2016550, “Synthesis and structure-activity relationships of 1,2,4-triazolo[1,5-a]pyrimidin-7(3H)-ones as novel series of potent β isoform selective phosphatidylinositol 3-kinase inhibitors” (Bioorg Med Chem Lett, 2012).

Series [1] can be described thus: Selectivity ratio of IC50 for PI3Kdelta to IC50 for PI3Kbeta.
Series [2] concerns the target T1, Phosphatidylinositol 4,5-bisphosphate 3-kinase catalytic subunit beta isoform (Homo sapiens, UniProt P42338). Description: Inhibition of PI3Kbeta by continuous read time resolved fluorescence resonance energy transfer displacement assay.
Series [3] deals with T1, Phosphatidylinositol 4,5-bisphosphate 3-kinase catalytic subunit beta isoform. Description: Inhibition of PI3K beta-mediated AKT phosphorylation at serine 473 in PTEN deficient human MDA-MB-468 cells after 30 mins. The class given is cell-based. A digest of the protocol:
(§1)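 Breast cancer cells plated and held about 16–20 h, then exposed to compound for 30 min at 0.15% final DMSO. After a Tris wash, cells were lysed in buffer with protease and phosphatase inhibitors. Ser473-pAKT and total AKT were measured by MSD duplex immunoassay, normalised to total AKT (pAKT + AKT signal), and expressed as percent of DMSO control. IC50 from concentration-response fits; means of at least 2 experiments.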

A further series concerns MDA-MB-468. Description: Cytotoxicity against PTEN deficient human MDA-MB-468 cells after 6 days by alamar blue assay. The class given is functional, cell-based. A digest of the protocol: (§2)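 Cells were grown anchorage-independently: a 0.6% agar/medium + 10% FBS bottom layer, cells in 0.3% agar/medium + 10% FBS, and medium + 10% FBS on top. After 16–20 h they were dosed (0.15% final DMSO) for 6 days, with a baseline plate read at dosing. Alamar Blue was added for 6 h and read as fluorescence (ex 530/em 590 nm). Signal from 0.3% Brij 35 background wells was subtracted, values were expressed as % of DMSO control, and fitted with a 4-parameter logistic.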
(In general: Alamar Blue is a resazurin reagent that responds to reducing activity.)

Series [4] in a line: Clearance in rat at 0.25 mg/kg, iv. Details: dose 0.25 mg/kg, route intravenous; call rule not given here. As to conditions: in vivo. The class given is ADME, organism-based. An outline of the steps:
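Rats given a single IV dose at 0.25 mg/kg, formulated in 1% DMSO with 20% Encapsin in saline. Clearance was calculated after IV administration. Reported values are means of at least 2 experiments.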

The target of series [5] is T2, Phosphatidylinositol 4,5-bisphosphate 3-kinase catalytic subunit delta isoform (Homo sapiens, UniProt O00329).
T2 sequence (O00329 whole entry): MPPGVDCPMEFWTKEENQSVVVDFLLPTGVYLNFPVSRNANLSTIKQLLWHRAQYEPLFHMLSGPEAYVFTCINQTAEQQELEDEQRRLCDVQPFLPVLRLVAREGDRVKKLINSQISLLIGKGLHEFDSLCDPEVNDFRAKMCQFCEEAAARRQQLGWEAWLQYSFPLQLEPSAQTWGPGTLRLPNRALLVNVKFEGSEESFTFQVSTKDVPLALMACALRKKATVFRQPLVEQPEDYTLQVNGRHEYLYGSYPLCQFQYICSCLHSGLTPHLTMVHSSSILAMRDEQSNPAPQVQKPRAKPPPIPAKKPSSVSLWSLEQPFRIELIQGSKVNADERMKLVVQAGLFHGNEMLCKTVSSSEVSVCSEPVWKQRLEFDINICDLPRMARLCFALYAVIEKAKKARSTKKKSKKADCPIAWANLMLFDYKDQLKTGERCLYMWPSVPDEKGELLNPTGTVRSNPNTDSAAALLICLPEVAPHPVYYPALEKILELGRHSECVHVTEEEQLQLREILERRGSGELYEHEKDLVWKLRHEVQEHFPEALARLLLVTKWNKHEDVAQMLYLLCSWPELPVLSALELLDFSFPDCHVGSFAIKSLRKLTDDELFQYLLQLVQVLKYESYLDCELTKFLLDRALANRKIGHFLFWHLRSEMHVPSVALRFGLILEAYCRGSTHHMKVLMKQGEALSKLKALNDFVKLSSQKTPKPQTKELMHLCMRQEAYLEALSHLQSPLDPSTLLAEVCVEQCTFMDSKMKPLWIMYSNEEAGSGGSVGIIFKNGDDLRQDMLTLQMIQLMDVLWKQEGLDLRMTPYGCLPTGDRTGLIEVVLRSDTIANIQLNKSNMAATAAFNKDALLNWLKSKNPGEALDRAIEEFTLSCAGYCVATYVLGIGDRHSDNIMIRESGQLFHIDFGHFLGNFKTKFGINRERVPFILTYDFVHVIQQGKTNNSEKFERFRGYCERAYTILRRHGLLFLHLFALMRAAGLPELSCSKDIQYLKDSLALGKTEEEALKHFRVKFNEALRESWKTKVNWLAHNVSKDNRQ
Description: Inhibition of PI3Kdelta by continuous read time resolved fluorescence resonance energy transfer displacement assay.

The target of series [6] is Serine/threonine-protein kinase mTOR (Homo sapiens, UniProt P42345). Description: Inhibition of mTOR.
Series [7] can be described thus: Inhibition of DNA-PK.
Series [8] addresses T1, Phosphatidylinositol 4,5-bisphosphate 3-kinase catalytic subunit beta isoform. Description: Inhibition of PI3K beta-mediated AKT phosphorylation at serine 473 in PTEN wild type human HCC1954 cells. It is filed as cell-based. An outline of the steps:
as §1

The test system of the next series is HCC1954. Description: Cytotoxicity against PTEN wild type human HCC1954 cells after 6 days by alamar blue assay. It is filed as functional, cell-based. The settings on record: HCC1954, 144 h. An outline of the steps:
as §2

The target in series [9] is Phosphatidylinositol 4,5-bisphosphate 3-kinase catalytic subunit alpha isoform (Homo sapiens, UniProt P42336). Description: Inhibition of PI3Kalpha by continuous read time resolved fluorescence resonance energy transfer displacement assay.
Chain of Phosphatidylinositol 4,5-bisphosphate 3-kinase catalytic subunit alpha isoform (P42336 whole entry, canonical isoform): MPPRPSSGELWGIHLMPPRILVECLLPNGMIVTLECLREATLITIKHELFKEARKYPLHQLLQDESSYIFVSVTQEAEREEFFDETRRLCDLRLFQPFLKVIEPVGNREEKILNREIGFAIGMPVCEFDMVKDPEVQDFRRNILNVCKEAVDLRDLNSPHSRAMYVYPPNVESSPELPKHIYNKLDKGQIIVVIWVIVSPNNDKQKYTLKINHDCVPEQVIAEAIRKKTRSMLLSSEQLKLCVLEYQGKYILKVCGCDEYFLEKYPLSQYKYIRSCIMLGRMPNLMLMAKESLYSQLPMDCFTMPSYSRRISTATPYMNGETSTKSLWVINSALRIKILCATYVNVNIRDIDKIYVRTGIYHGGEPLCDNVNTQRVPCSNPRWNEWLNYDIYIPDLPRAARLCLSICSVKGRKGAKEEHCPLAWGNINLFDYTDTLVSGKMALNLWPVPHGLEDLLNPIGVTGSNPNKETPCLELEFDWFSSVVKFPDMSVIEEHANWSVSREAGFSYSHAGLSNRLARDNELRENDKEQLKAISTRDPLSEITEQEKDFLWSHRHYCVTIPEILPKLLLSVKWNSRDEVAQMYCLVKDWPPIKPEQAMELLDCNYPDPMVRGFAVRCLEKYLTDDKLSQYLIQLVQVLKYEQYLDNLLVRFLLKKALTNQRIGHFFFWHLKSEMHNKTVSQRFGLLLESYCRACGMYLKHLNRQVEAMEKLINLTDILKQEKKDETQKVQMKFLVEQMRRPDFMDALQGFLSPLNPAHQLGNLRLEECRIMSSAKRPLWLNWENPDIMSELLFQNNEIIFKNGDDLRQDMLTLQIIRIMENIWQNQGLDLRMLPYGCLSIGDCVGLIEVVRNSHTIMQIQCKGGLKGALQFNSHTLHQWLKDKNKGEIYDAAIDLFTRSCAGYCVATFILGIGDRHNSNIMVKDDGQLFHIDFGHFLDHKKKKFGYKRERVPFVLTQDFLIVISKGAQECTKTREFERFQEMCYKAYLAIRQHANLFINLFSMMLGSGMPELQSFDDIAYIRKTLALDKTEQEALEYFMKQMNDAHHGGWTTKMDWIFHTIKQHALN
Series [10] concerns the target Phosphatidylinositol 4,5-bisphosphate 3-kinase catalytic subunit gamma isoform (Homo sapiens, UniProt P48736). Description: Inhibition of PI3Kgamma by continuous read time resolved fluorescence resonance energy transfer displacement assay.
The mark [11] stands for this setting: Homo sapiens, MDA-MB-468, 144 h, read-out: EC50.

Some results are limits rather than exact numbers.

Chain of Phosphatidylinositol 4,5-bisphosphate 3-kinase catalytic subunit gamma isoform (P48736 whole entry, canonical isoform): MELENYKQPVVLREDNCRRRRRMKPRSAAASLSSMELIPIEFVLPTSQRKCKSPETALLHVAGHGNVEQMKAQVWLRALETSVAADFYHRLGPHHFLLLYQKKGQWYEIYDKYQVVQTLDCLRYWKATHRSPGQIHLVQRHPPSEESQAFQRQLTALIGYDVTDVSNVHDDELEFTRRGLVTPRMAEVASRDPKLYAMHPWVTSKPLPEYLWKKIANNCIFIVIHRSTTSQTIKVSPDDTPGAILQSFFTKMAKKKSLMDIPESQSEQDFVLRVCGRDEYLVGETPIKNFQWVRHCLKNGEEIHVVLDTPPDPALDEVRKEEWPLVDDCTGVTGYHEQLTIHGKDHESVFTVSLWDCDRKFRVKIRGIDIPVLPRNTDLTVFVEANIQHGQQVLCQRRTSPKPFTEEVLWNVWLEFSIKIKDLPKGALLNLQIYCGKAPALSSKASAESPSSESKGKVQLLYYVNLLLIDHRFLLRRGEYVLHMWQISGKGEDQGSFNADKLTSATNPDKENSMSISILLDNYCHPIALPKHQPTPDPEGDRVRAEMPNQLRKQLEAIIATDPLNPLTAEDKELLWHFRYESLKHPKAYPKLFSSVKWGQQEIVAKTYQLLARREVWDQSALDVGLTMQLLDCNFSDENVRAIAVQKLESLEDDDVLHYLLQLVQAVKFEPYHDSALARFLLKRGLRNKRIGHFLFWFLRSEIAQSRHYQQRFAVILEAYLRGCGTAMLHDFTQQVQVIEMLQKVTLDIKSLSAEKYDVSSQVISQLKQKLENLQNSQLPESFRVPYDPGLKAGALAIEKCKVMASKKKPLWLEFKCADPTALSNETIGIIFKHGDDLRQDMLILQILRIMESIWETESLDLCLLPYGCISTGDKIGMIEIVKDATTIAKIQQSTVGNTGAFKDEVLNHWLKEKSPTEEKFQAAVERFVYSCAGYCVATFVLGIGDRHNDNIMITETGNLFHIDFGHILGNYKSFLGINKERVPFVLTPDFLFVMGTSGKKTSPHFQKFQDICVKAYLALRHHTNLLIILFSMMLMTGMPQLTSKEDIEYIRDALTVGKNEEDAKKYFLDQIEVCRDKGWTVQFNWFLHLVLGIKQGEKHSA
T1 sequence (P42338 whole entry, canonical isoform): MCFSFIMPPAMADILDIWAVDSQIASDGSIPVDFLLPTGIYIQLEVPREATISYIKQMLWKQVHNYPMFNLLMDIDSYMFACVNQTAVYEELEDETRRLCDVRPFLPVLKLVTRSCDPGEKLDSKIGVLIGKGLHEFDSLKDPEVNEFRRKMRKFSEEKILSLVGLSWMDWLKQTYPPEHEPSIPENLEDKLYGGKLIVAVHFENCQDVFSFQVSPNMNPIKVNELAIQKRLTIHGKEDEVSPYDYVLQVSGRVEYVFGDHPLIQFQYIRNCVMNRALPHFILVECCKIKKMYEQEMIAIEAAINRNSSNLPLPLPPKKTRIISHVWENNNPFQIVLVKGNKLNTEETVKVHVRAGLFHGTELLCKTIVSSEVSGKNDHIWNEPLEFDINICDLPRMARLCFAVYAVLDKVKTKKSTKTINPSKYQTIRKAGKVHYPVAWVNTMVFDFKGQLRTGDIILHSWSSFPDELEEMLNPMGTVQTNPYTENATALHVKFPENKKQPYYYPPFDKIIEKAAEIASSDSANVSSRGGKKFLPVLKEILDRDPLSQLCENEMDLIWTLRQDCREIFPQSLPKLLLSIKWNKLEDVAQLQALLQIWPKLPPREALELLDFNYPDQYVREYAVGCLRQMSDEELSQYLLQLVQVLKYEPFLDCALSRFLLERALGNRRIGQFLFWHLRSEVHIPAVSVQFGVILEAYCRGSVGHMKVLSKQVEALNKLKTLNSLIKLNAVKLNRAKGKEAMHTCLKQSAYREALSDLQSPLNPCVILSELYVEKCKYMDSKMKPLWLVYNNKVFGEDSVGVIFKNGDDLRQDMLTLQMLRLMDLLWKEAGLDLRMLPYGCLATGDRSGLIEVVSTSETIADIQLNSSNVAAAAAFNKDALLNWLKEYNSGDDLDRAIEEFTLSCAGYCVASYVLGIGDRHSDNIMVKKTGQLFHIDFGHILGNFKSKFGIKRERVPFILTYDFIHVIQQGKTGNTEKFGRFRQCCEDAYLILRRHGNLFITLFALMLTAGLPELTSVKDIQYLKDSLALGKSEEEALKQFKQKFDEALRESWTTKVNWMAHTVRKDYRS

As to `Cc1c(Cn2c(C)nn3c(=O)cc(N4CCOC(C)C4)nc23)cccc1C(F)(F)F` (single isomer, unassigned; enantiomer 2) [listing 1 of 2 here], the Ratio IC50 in series [1] is above 10.
By IC50 is commonly meant the concentration that inhibits the measured activity by half. High values mean weaker potency in that assay, low ones greater potency in that assay. A word on the EC50: it is the concentration at which the effect is half-maximal. In general, clearance refers to the volume of plasma or blood freed of the substance per unit of time. A low value points to a low capacity for elimination. Consider `Cc1c(Cn2c(C)nn3c(=O)nc(N4CCOCC4)cc23)cccc1C(F)(F)F`, for which the IC50 worked out at 2 nM in [2] and 92 nM in series [3]. Besides, the 50% effective concentration (EC50) with MDA-MB-468 (setting [11]) amounted to 210 nM. This compound yielded a clearance in [4] of 83 mL/min/kg.
For `Cc1c(Cn2c(C)cn3c(=O)cc(N4CCOCC4)nc23)cccc1C(F)(F)F`, the IC50 was 1.3 nM in series [2]; 7.9 nM in series [5]; 32000 nM in [6]; 800 nM in [7]; above 29000 nM in [8]. Also, the 50% effective concentration (EC50) in the series on HCC1954 worked out at 9700 nM.
As for `Cc1c(Cn2c(C3CC3)nn3c(=O)cc(N4CCOCC4)nc23)cccc1C(F)(F)F`, the IC50 in series [9] was determined as 2500 nM; in series [2], 1.3 nM; in series [10], 1600 nM; in series [5] it was 40 nM; in series [3] it was 4.1 nM. Also, the Ratio IC50 in [1] was 6. In the series on MDA-MB-468 (setting [11]), the concentration for a half-maximal effect (EC50) came to 40 nM.
For the compound `CSc1nn2c(=O)cc(N3CCOCC3)nc2n1Cc1cccc(C(F)(F)F)c1C`, the IC50 in series [9] is 320 nM; in series [2] it was 0.4 nM; in [10] it was 1300 nM; in [5] it was 25 nM; in series [3], 5.1 nM. The Ratio IC50 in series [1] turned out to be 6. Besides, in the series with MDA-MB-468 (mda-mb-468), the EC50 entry is “Not Active”.
For the compound `Cc1c(Cn2c(C)nn3c(=O)cc(N4CCOC(C)C4)nc23)cccc1C(F)(F)F` (single isomer, unassigned; enantiomer 1) [listing 1 of 2 here], in [1], the Ratio IC50 was 6.
`Cc1c(Cn2c(C)nn3c(=O)cc(N4CCOC(C)C4)nc23)cccc1C(F)(F)F` (single isomer, unassigned; enantiomer 2) [listing 2 of 2 here]: the 50% inhibitory concentration (IC50) in series [9] stood at 320 nM; in [2] it was 0.3 nM; in [10] it was 60 nM; in [5], 4 nM; in [3] it was 0.5 nM; in series [6] it was 6300 nM. For the same compound, the concentration for half-maximal inhibition (IC50) in series [7] turned out to be 160 nM; in [8] it was 2500 nM. Also, the EC50 in the series with MDA-MB-468 (mda-mb-468, read-out: EC50) is 13 nM; in the series with HCC1954, 2200 nM.
Regarding `CSc1nn2c(=O)cc(-c3ccncc3)nc2n1Cc1cccc(Cl)c1Cl`, the IC50 in series [9] turned out to be 400 nM; in series [2], 13 nM; in series [10], 2000 nM; in series [5], 79 nM. Besides, in series [1], the Ratio IC50 turned out to be 6.
As to `Cc1c(Cn2c(C)nn3c(=O)cc(N4CCOC(C)C4)nc23)cccc1C(F)(F)F` (racemic) [listing 1 of 2 here], the half-inhibitory concentration (IC50) in [9] was 400 nM; in series [2], 1.3 nM; in [10], 160 nM; in series [5] it was 10 nM; in series [3], 2.7 nM. The EC50 with MDA-MB-468 (mda-mb-468, read-out: EC50) was 55 nM.
For the compound `Cc1nn2c(=O)cc(N3CCOC(C)C3)nc2n1Cc1cccc(Cl)c1Cl` (stereo in doubt; 6) [listing 1 of 2 here], the IC50 was found to be 2500 nM in series [9], 25 nM in series [2], 7900 nM in [10] and 500 nM in series [5].
For `CSc1nn2c(=O)cc(N3CCOCC3)nc2n1Cc1cccc(Cl)c1Cl`, the half-maximal inhibitory concentration (IC50) in series [9] was 1600 nM; in series [2] it was 1.6 nM; in [10], 500 nM; in [5], 31 nM; in [3], 13 nM. Moreover, the Ratio IC50 in series [1] turned out to be 19. Further, in the series on MDA-MB-468 (setting [11]), the concentration for a half-maximal effect (EC50) stood at 240 nM.
Consider `Cc1c(Cn2c(C)nn3c(=O)cc(N4CCOC(C)C4)nc23)cccc1C(F)(F)F` (single isomer, unassigned; enantiomer 1) [listing 2 of 2 here], for which the 50% inhibitory concentration (IC50) was 1600 nM in series [9]; 3.1 nM in series [2]; 790 nM in series [10]; 63 nM in series [5]; 7.9 nM in series [3]. The concentration for a half-maximal effect (EC50) with MDA-MB-468 (mda-mb-468, read-out: EC50) was 310 nM.
Take `Cc1nn2c(=O)cc(N3CCOC(C)C3)nc2n1Cc1cccc(Cl)c1Cl` (single isomer, unassigned; enantiomer 2): the 50% inhibitory concentration (IC50) in [9] worked out at 1000 nM; in [2], 1.3 nM; in series [10], 500 nM; in [5], 40 nM; in series [3], 3.4 nM. Further, in the series on MDA-MB-468 (setting [11]), the EC50 came out at 110 nM.
In the case of `Cc1nn2c(=O)cc(N3CCOC(C)C3)nc2n1Cc1cccc(Cl)c1Cl` (stereo in doubt; 6) [listing 2 of 2 here], in series [1], the Ratio IC50 was 20.
Regarding `Cc1nn2c(=O)cc(N3CCOCC3)nc2n1Cc1cccc(Cl)c1Cl`, the IC50 in [9] is 630 nM; in series [2] it was 1.3 nM; in series [10], 500 nM; in [5], 50 nM; in [3], 34 nM. In addition, in series [1], the Ratio IC50 is 6. The EC50 in the series with MDA-MB-468 (setting [11]) was 170 nM.
`CSc1nn2c(=O)cc(N3CCOC(C)C3)nc2n1Cc1cccc(C(F)(F)F)c1C` (stereo not drawn): the IC50 in series [9] is 1300 nM; in series [2] it was 1 nM; in series [10], 200 nM; in series [5], 25 nM. Further, in series [1], the Ratio IC50 was 6.
For `O=c1cc(N2CCOCC2)nc2n(Cc3cccc(Cl)c3Cl)c(C3CC3)nn12`, the IC50 came to 2500 nM in series [9]; 2.5 nM in series [2]; 2500 nM in [10]; 130 nM in [5]; 20 nM in series [3]. Besides, in series [1], the Ratio IC50 was 52. Besides, in the series with MDA-MB-468 (setting [11]), the EC50 turned out to be 260 nM.
For `Cc1nn2c(=O)cc(N3CCOC(C)C3)nc2n1Cc1cccc(Cl)c1Cl` (racemic), the 50% inhibitory concentration (IC50) in [9] turned out to be 320 nM; in series [2] it was 2 nM; in [10], 250 nM; in series [5], 25 nM.
As to `Cc1c(Cn2c(C)nn3c(=O)cc(N4CCOCC4)nc23)cccc1C(F)(F)F`, the IC50 in series [9] came to 630 nM; in series [2], 0.6 nM; in series [10] it was 790 nM; in [5], 20 nM; in series [3], 1.5 nM. Moreover, in [1], the Ratio IC50 is 6. The EC50 in the series with MDA-MB-468 (setting [11]) amounted to 110 nM. Also, the clearance in series [4] stood at 130 mL/min/kg.
`Cc1c(Cn2c(C)nn3c(=O)cc(N4CCOC(C)C4)nc23)cccc1C(F)(F)F` (racemic) [listing 2 of 2 here]: in series [1], the Ratio IC50 is 6.
